Here are results for 30 sequences from the array DNA melting data of Ke et al. (doi:10.1101/2024.01.08.574731).

Data set [1] can be described thus: melting temperature; fluorescence melt of hairpins on a sequencing array, two-state fit, raised by 9.35 °C to match UV melts. Particulars: sodium 0.088 M. The gist of the method:
(§1)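 Melting temperature and folding enthalpy were obtained by bootstrapped two-state fitting. Fits used Cy3 fluorescence of library hairpins with annealed Cy3 and quencher oligos on a sequenced MiSeq flow cell, imaged in 50 mM Na-HEPES pH 8.0, 25 mM NaCl in 2.5 °C steps up to 60 °C and normalised to pre-quench Cy3 and control constructs. Four replicates were combined by inverse-variance weighting, and fitted temperatures were raised by 9.35 °C to match UV melts.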

A short description of data set [2]: folding enthalpy; higher = less favourable; fluorescence melt of hairpins on a sequencing array, two-state fit. The conditions noted are these: sodium 0.088 M. The gist of the method:
as §1

For the sequence GTCTCTGCGAAAGCAGAC (((..(((....)))))), the Tm in data set [1] was determined as 34.3 °C. For the same sequence, in data set [2], the folding enthalpy was -8.28 kcal/mol.

In the case of GTCTGACGAAAGTCCGAC (((.(((....))).))), in data set [1], the Tm was determined as 49 °C. Further, the folding enthalpy in data set [2] was -28.5 kcal/mol.

For the sequence GTCTGACGAAAGTCGAC (((.(((....)))))), in data set [1], the Tm came out at 49 °C. Also, the folding enthalpy in data set [2] was -16.9 kcal/mol.

Consider GTCTGACGAAAGTCGGAC (((.(((....))).))), for which the Tm in data set [1] stood at 62.4 °C. Moreover, the folding enthalpy in data set [2] is -35.8 kcal/mol.

Consider GTCTGAGGAAACCCAGAC (((((.(....).))))), for which the Tm in data set [1] came out at 45.9 °C. For the same sequence, the folding enthalpy in data set [2] was -31.8 kcal/mol.

As to GTCTGAGGAAACTTGGAC (((..((....))..))), in data set [1], the Tm was 31.7 °C. The folding enthalpy in data set [2] was -15.9 kcal/mol.

For GTCTGCCCGAAAGGGGAC (((..(((....)))))), the Tm in data set [1] is 34.8 °C. The folding enthalpy in data set [2] is -10.9 kcal/mol.

Take GTCTGCGAAAGCACCGAC ((((((....)))..))): the Tm in data set [1] was determined as 32.3 °C. The folding enthalpy in data set [2] is -12.7 kcal/mol.

As for GTCTGCGAAAGCACTGAC ((((((....)))..))), in data set [1], the Tm was 36.3 °C. Also, the folding enthalpy in data set [2] was -15.1 kcal/mol.

For the sequence GTCTGCGAAAGCAGTGAC ((((((....)))..))), the Tm in data set [1] amounted to 40.5 °C. Moreover, in data set [2], the folding enthalpy is -9.57 kcal/mol.

GTCTGGCGAAAGCCTGAC (((.(((....))).))): in data set [1], the Tm worked out at 62 °C. Besides, the folding enthalpy in data set [2] is -26.8 kcal/mol.

For the sequence GTCTGGTCGAAAGACGAC (((..(((....)))))), the Tm in data set [1] amounted to 41.5 °C. The folding enthalpy in data set [2] is -17.2 kcal/mol.

GTCTGTGAAAACAGAC ((((((....)))))): the Tm in data set [1] was 57.8 °C. Further, the folding enthalpy in data set [2] is -36.1 kcal/mol.

In the case of GTCTGTGGAAACACAGAC (((((((....))))))), the Tm in data set [1] stood at 65.1 °C. The folding enthalpy in data set [2] is -50.5 kcal/mol.

Regarding GTCTTACGAAAGTACGAC (((.(((....))).))), the Tm in data set [1] was 43.8 °C. Further, the folding enthalpy in data set [2] was -34.5 kcal/mol.

On to GTCTTACGAAAGTAGGAC (((.(((....))).))), for which the Tm in data set [1] came to 48.9 °C. Besides, in data set [2], the folding enthalpy was -28.2 kcal/mol.

Take GTCTTACGAAAGTATGAC (((.(((....))).))): the Tm in data set [1] was determined as 48.3 °C. In addition, the folding enthalpy in data set [2] is -30.9 kcal/mol.

As to GTCTTATCGAAAGATGAC (((..(((....)))))), in data set [1], the Tm is 28.5 °C. Moreover, in data set [2], the folding enthalpy is -20.1 kcal/mol.

As to GTCTTCGAAAGAAGAGAC ((((((....)))..))), the Tm in data set [1] is 36.5 °C. Besides, the folding enthalpy in data set [2] was -16.7 kcal/mol.

With GTCTTCGAAAGAAGCGAC ((((((....)))..))), the Tm in data set [1] came out at 44.7 °C. Moreover, the folding enthalpy in data set [2] was -20 kcal/mol.

For GTCTTCGAAAGAAGGAC ((((((....))).))), in data set [1], the Tm worked out at 41.6 °C. Besides, in data set [2], the folding enthalpy was -16.4 kcal/mol.

Turning to GTCTTCGCGAAAGCGGAC (((..(((....)))))), in data set [1], the Tm was 30.4 °C. Further, in data set [2], the folding enthalpy is -10.6 kcal/mol.

On to GTCTTCTCGAAAGAGGAC (((..(((....)))))), for which, in data set [1], the Tm was 33.5 °C. Moreover, the folding enthalpy in data set [2] is -17.2 kcal/mol.

With GTCTTGGAAACAAGAC ((((((....)))))), the Tm in data set [1] came to 54.9 °C. Besides, in data set [2], the folding enthalpy was -35.3 kcal/mol.

Regarding GTCTTGGCGAAAGCCGAC (((..(((....)))))), the Tm in data set [1] was determined as 37.5 °C. In addition, the folding enthalpy in data set [2] is -9.96 kcal/mol.

Consider GTCTTGGGAAACTGAGAC ((((..(....)..)))), for which, in data set [1], the Tm came to 35.1 °C. Moreover, in data set [2], the folding enthalpy is -23.8 kcal/mol.

Regarding GTCTTTGGAAACGAAGAC (((((.(....).))))), in data set [1], the Tm is 45 °C. The folding enthalpy in data set [2] was -30.6 kcal/mol.

For the sequence GTGAAACGAAAGTTACAC (((.(((....))).))), the Tm in data set [1] was 46.2 °C. For the same sequence, the folding enthalpy in data set [2] is -29.7 kcal/mol.

Regarding GTGAAACGAAAGTTGCAC (((.(((....))).))), the Tm in data set [1] was determined as 51.6 °C. Also, the folding enthalpy in data set [2] is -31.2 kcal/mol.

For GTGAAAGGAAACTTTCAC (((((((....))))))), the Tm in data set [1] worked out at 54.1 °C. Besides, in data set [2], the folding enthalpy is -50.6 kcal/mol.
